Assay results: ChEMBL document CHEMBL1165950, “Design and synthesis of new potent anticancer pyrazoles with high FLT3 kinase inhibitory selectivity” (Bioorg Med Chem, 2010)

Legend:
Type in all cases: functional
MOLT-4 = assay: Cytotoxicity against human MOLT4 cells assessed as cell growth at 100 nM after 48 hrs by sulforhodamine B assay; conditions: MOLT-4, 48 h, read-out: Activity
HCT-15 [1] = assay: Cytotoxicity against human HCT15 cells assessed as cell growth at 1 uM after 48 hrs by sulforhodamine B assay; conditions: HCT-15, 48 h, read-out: Activity
[2] = Cytotoxicity against human […] cells assessed as cell growth at 0.001 uM after 48 hrs by sulforhodamine B assay; conditions: read-out: Activity
NCI-H226 = assay: Cytotoxicity against human NCI-H226 cells assessed as cell growth at 0.001 uM after 48 hrs by sulforhodamine B assay; conditions: NCI-H226, 48 h, read-out: Activity
IGROV-1 = assay: Growth inhibition of human IGROV1 cells after 48 hrs by sulforhodamine B assay; conditions: IGROV-1, 48 h; for CC50: read-out: LC50 (the source's name)
Summary of the method: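 NCI 60-cell screen, five-dose mode. Cells grown in RPMI 1640 with 5% FBS and 2 mM L-glutamine and plated at 5000-40,000 cells/well according to doubling time. After 24 h preincubation, a Tz plate was TCA-fixed. Five concentrations (10-fold or 1/2 log dilutions) were applied for 48 h at 37 °C. SRB staining read at 515 nm. IC50 taken from [(Ti-Tz)/(C-Tz)]×100 = 50.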

HL-60(TB) = assay: Growth inhibition of human HL-60(TB) cells after 48 hrs by sulforhodamine B assay; conditions: HL-60, 48 h
Summary of the method: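 NCI 60-cell SRB screen. Cells in RPMI 1640 with 5% FBS and 2 mM L-glutamine are preincubated 24 h, then exposed to five concentrations (10-fold or 1/2-log dilutions from DMSO stock) for 48 h at 37 °C. Suspension cells are fixed with 80% TCA (final 16%), and A515 is read. IC50 is taken as the concentration where [(Ti−Tz)/(C−Tz)]×100 = 50, i.e. 50% reduction in net protein increase.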

OVCAR-5 = assay: Cytotoxicity against human OVCAR5 cells assessed as cell growth at 0.01 uM after 48 hrs by sulforhodamine B assay; conditions: OVCAR-5, 48 h, read-out: Activity
CAKI-1 = assay: Cytotoxicity against human Caki1 cells assessed as cell growth at 0.001 uM after 48 hrs by sulforhodamine B assay; conditions: CAKI-1, 48 h, read-out: Activity
NCI-H23 = assay: Cytotoxicity against human NCI-H23 cells assessed as cell growth at 1 uM after 48 hrs by sulforhodamine B assay; conditions: NCI-H23, 48 h, read-out: Activity
HCT-116 = assay: Cytotoxicity against human HCT116 cells assessed as cell growth at 1 uM after 48 hrs by sulforhodamine B assay; conditions: HCT-116, 48 h, read-out: Activity
MDA-MB-435 = assay: Cytotoxicity against human MDA-MB-435 cells assessed as cell growth at 100 nM after 48 hrs by sulforhodamine B assay; conditions: MDA-MB-435, 48 h, read-out: Activity
HCT-15 [3] = assay: Cytotoxicity against human HCT15 cells assessed as cell growth at 0.001 uM after 48 hrs by sulforhodamine B assay; conditions: HCT-15, 48 h, read-out: Activity
[4] = Cytotoxicity against human Hs 578T cells assessed as cell growth at 0.001 uM after 48 hrs by sulforhodamine B assay; conditions: read-out: Activity
SF-268 = assay: Cytotoxicity against human SF268 cells assessed as cell growth at 0.001 uM after 48 hrs by sulforhodamine B assay; conditions: SF-268, 48 h, read-out: Activity
EKVX = assay: Cytotoxicity against human EKVX cells assessed as cell growth at 1 uM after 48 hrs by sulforhodamine B assay; conditions: read-out: Activity
SK-MEL-2 [5] = assay: Cytotoxicity against human SK-MEL-2 cells assessed as cell growth at 0.001 uM after 48 hrs by sulforhodamine B assay; conditions: SK-MEL-2, 48 h, read-out: Activity
SK-MEL-5 = assay: Cytotoxicity against human SK-MEL-5 cells assessed as cell growth at 0.001 uM after 48 hrs by sulforhodamine B assay; conditions: SK-MEL-5, 48 h, read-out: Activity
ACHN = assay: Cytotoxicity against human ACHN cells assessed as cell growth at 1 uM after 48 hrs by sulforhodamine B assay; conditions: read-out: Activity
Summary of the method: (§1)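 NCI-60 five-dose screen. Cells were grown in RPMI 1640 with 5% FBS and 2 mM L-glutamine, plated at 5000–40,000 cells/well and preincubated for 24 h. Time-zero plates were TCA-fixed. DMSO-solubilized drug was added at five concentrations (10-fold or ½-log serial dilutions) for 48 h at 37 °C, 5% CO2. Cells were TCA-fixed, stained with 0.4% SRB and read at 515 nm. Percent growth used time-zero, control and test absorbances.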

KM12 = assay: Cytotoxicity against human KM12 cells assessed as cell growth at 0.01 uM after 48 hrs by sulforhodamine B assay; conditions: KM12, 48 h, read-out: Activity
[6] = Cytotoxicity against human RPMI8266 cells assessed as cell growth at 1 uM after 48 hrs by sulforhodamine B assay; conditions: read-out: Activity
HOP-62 [7] = assay: Cytotoxicity against human HOP62 cells assessed as cell growth at 0.01 uM after 48 hrs by sulforhodamine B assay; conditions: HOP-62, 48 h, read-out: Activity
HOP-62 [8] = assay: Cytotoxicity against human HOP62 cells assessed as cell growth at 100 nM after 48 hrs by sulforhodamine B assay; conditions: HOP-62, 48 h, read-out: Activity
NCI-H460 = assay: Cytotoxicity against human NCI-H460 cells assessed as cell growth at 10 uM after 48 hrs by sulforhodamine B assay; conditions: NCI-H460, 48 h, read-out: Activity
A498 = assay: Cytotoxicity against human A498 cells assessed as cell growth at 100 nM after 48 hrs by sulforhodamine B assay; conditions: A498, 48 h, read-out: Activity; summary of the method: as §1
SW-620 = assay: Cytotoxicity against human SW620 cells assessed as cell growth at 100 nM after 48 hrs by sulforhodamine B assay; conditions: SW-620, 48 h, read-out: Activity
BT-549 = assay: Cytotoxicity against human BT549 cells assessed as cell growth at 1 uM after 48 hrs by sulforhodamine B assay; conditions: BT-549, 48 h, read-out: Activity; summary of the method: as §1
T47D = assay: Cytotoxicity against human T47D cells assessed as cell growth at 10 uM after 48 hrs by sulforhodamine B assay; conditions: read-out: Activity
SK-MEL-2 [9] = assay: Cytotoxicity against human SK-MEL-2 cells assessed as cell growth at 1 uM after 48 hrs by sulforhodamine B assay; conditions: SK-MEL-2, 48 h, read-out: Activity

Row | Compound | growth at 0.1 µM (MOLT-4) [%] | growth at 1 µM (HCT-15 [1]) [%] | growth at 0.001 µM [2] [%] | growth at 0.001 µM (NCI-H226) [%] | GI50 (IGROV-1) [µM] | TGI (IGROV-1) [µM] | CC50 (IGROV-1) [µM] | GI50 (HL-60(TB)) [µM] | LC50 (HL-60(TB)) [µM] | TGI (HL-60(TB)) [µM] | growth at 0.01 µM (OVCAR-5) [%] | growth at 0.001 µM (CAKI-1) [%] | growth at 1 µM (NCI-H23) [%] | growth at 1 µM (HCT-116) [%] | growth at 0.1 µM (MDA-MB-435) [%] | growth at 0.001 µM (HCT-15 [3]) [%] | growth at 0.001 µM [4] [%] | growth at 0.001 µM (SF-268) [%] | growth at 1 µM (EKVX) [%] | growth at 0.001 µM (SK-MEL-2 [5]) [%] | other results
1 | COc1cc(C)cc(-c2c(-c3ccnc(-c4ccc(C(C)=O)cc4)c3)cnn2CC#N)c1 | 81 | 12 | 95 | 100 | 3.57 | > 100 | > 100 | 2.26 | > 100 | 6.5 | 70 | 104 | 19 | -27 | 63 | 94 | 95 | 97 | 37 | 92 | growth at 0.001 µM (SK-MEL-5): 95%; growth at 1 µM (ACHN): 21%; growth at 0.01 µM (KM12): 97%; growth at 1 µM [6]: -4%; growth at 0.01 µM (HOP-62 [7]): 81%; growth at 0.1 µM (HOP-62 [8]): 84%; growth at 10 µM (NCI-H460): 2%; growth at 0.1 µM (A498): 65%; growth at 0.1 µM (SW-620): 71%; growth at 1 µM (BT-549): 17%; growth at 10 µM (T47D): -12%; growth at 1 µM (SK-MEL-2 [9]): 34%
2 | Cc1cc(O)cc(-c2nn(CC#N)cc2-c2ccnc(-c3ccc(Oc4ccccc4)cc3)c2)c1 | 79 | -34 | 97 | 92 | 1.74 | 3.75 | 8.07 | 2.25 | > 100 | 5.94 | 72 | 101 | -64 | -100 | 89 | 94 | 103 | 88 | -4 | 91 | growth at 0.001 µM (SK-MEL-5): 93%; growth at 1 µM (ACHN): -4%; growth at 0.01 µM (KM12): 94%; growth at 1 µM [6]: -20%; growth at 0.01 µM (HOP-62 [7]): 108%; growth at 0.1 µM (HOP-62 [8]): 101%; growth at 10 µM (NCI-H460): -88%; growth at 0.1 µM (A498): 84%; growth at 0.1 µM (SW-620): 92%; growth at 1 µM (BT-549): 4%; growth at 10 µM (T47D): -67%; growth at 1 µM (SK-MEL-2 [9]): 6%
3 | COc1cc(C)cc(-c2nn(CC#N)cc2-c2ccnc(-c3ccc(N(C)C)cc3)c2)c1 | 39 | -1 | 104 | 103 | 0.402 | 30.1 | > 100 | 0.293 | > 100 | 0.923 | 93 | 102 | 15 | -41 | -25 | 99 | 103 | 103 | 28 | 117 | growth at 0.001 µM (SK-MEL-5): 99%; growth at 1 µM (ACHN): 2%; growth at 0.01 µM (KM12): 89%; growth at 1 µM [6]: 1%; growth at 0.01 µM (HOP-62 [7]): 99%; growth at 0.1 µM (HOP-62 [8]): 16%; growth at 10 µM (NCI-H460): -51%; growth at 0.1 µM (A498): -8%; growth at 0.1 µM (SW-620): 14%; growth at 1 µM (BT-549): -10%; growth at 10 µM (T47D): -32%; growth at 1 µM (SK-MEL-2 [9]): 23%
4 | Cc1cc(O)cc(-c2nn(CC#N)cc2-c2ccnc(-c3ccc(N(C)C)cc3)c2)c1 | 89 | 14 | 96 | 100 | 3.91 | 24.8 | > 100 | 3.14 | > 100 | 12.9 | 91 | 103 | 24 | 2 | 51 | 86 | 98 | 97 | 29 | 94 | growth at 0.001 µM (SK-MEL-5): 92%; growth at 1 µM (ACHN): 18%; growth at 0.01 µM (KM12): 76%; growth at 1 µM [6]: 15%; growth at 0.01 µM (HOP-62 [7]): 89%; growth at 0.1 µM (HOP-62 [8]): 80%; growth at 10 µM (NCI-H460): -59%; growth at 0.1 µM (A498): 92%; growth at 0.1 µM (SW-620): 83%; growth at 1 µM (BT-549): 4%; growth at 10 µM (T47D): -44%; growth at 1 µM (SK-MEL-2 [9]): 11%
5 | COc1cc(C)cc(-c2c(-c3ccnc(-c4ccc(N(C)C)cc4)c3)cnn2CC#N)c1 | 9 | 9 | 100 | 95 | 0.0608 | 40.9 | > 100 | 0.105 | > 100 | 0.465 | 73 | 124 | 17 | -33 | -43 | 100 | 88 | 98 | 9 | 97 | growth at 0.001 µM (SK-MEL-5): 95%; growth at 1 µM (ACHN): 19%; growth at 0.01 µM (KM12): 20%; growth at 1 µM [6]: -31%; growth at 0.01 µM (HOP-62 [7]): 62%; growth at 0.1 µM (HOP-62 [8]): 33%; growth at 10 µM (NCI-H460): -55%; growth at 0.1 µM (A498): 10%; growth at 0.1 µM (SW-620): 12%; growth at 1 µM (BT-549): -29%; growth at 10 µM (T47D): 6%; growth at 1 µM (SK-MEL-2 [9]): 11%
6 | COc1cc(C)cc(-c2nn(CC#N)cc2-c2ccc(-c3cccc(C(C)=O)c3)nc2)c1 | 84 | 12 | 100 | 95 | 2.73 | 10.4 | > 100 | 1.78 | > 100 | 15.1 | 68 | 101 | 17 | 1 | 11 | 95 | 84 | 99 | 24 | 89 | growth at 0.001 µM (SK-MEL-5): 95%; growth at 1 µM (ACHN): 24%; growth at 0.01 µM (KM12): 96%; growth at 1 µM [6]: 8%; growth at 0.01 µM (HOP-62 [7]): 83%; growth at 0.1 µM (HOP-62 [8]): 82%; growth at 10 µM (NCI-H460): -81%; growth at 0.1 µM (A498): 53%; growth at 0.1 µM (SW-620): 56%; growth at 1 µM (BT-549): 5%; growth at 10 µM (T47D): -29%; growth at 1 µM (SK-MEL-2 [9]): 22%
